In ChEMBL document CHEMBL1128250, “Structure-activity studies of 2,3,4,4a,5,9b-hexahydroindeno[1,2-c]pyridines as antispermatogenic agents for male contraception” (1995):
Several values for one entry are separate records, joined by “and”; a condition that tells them apart may be missing. Equal entries are not always repeated.

How the values were obtained:
Mus musculus [1] = test: Effect on right testes weight asingle oral dose of 3 mg/kg was given and the change after 14 hr of dosing was observed.; format: functional, Testis
How it was run: (§1)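 Male CD-1 outbred Swiss albino mice, single oral gavage in acetate buffer pH 5 (10 mL/kg), 3, 10 or 30 mg/kg, plus vehicle control. Killed on day 1, 3 or 14 after dosing (times are days, not hours). Testes removed, right and left weighed separately, sectioned for histology and scored on a 0–6 spermatogenic index. Body weight change recorded. Mean ± SEM, n = 5; p < 0.05 versus control.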

Mus musculus [2] = test: Tested for its effect on mouse testes weight 3 days after single sub cutaneous dose (5 mg/kg); format: functional, Testis
How it was run: (§2)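 CD-1 outbred Swiss albino male mice, 5 per dose, single subcutaneous injection on day 0 at 10 mL/kg in ethanol/Tween-20/water (3:7:90). Killed 72 h later. Testes weighed and scored for spermatogenic index (0–6). Results are % reduction versus vehicle control. Each assay included a 30 mg/kg positive control. Dunnett's one-tailed t-test, p < 0.05. Oral versus sc route compared by ANOVA.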

Mus musculus [3] = test: tested for its effect on spermatogenic index 3 days after single oral dose (30 mg/kg); format: functional
How it was run: (§3)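 Male CD-1 (ICR)BR outbred Swiss albino mice, 5/dose, single oral gavage dose (10 mL/kg) on day 0 in acetate buffer pH 5 or Tween-20-based vehicle; killed 72 h later. Testis cross-sections scored histologically on a 0–6 spermatogenic index (Sertoli only to >100 late spermatids/tubule). Reported as % reduction versus vehicle control; Dunnett's one-tailed t-test.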

Mus musculus [4] = test: Effect on spermatogenic index single oral dose of 3 mg/kg was given and the change after 3 hr of dosing was observed.; format: functional; how it was run: as §1
Mus musculus [5] = test: Effect on spermatogenic index single oral dose of 30 mg/kg was given and the change after 14 hr of dosing was observed; format: functional; how it was run: as §1
Mus musculus [6] = test: Effect on left testes body weight single oral dose of 3 mg/kg was given and the change after 3 hr of dosing was observed.; format: functional, Testis; how it was run: as §1
Mus musculus [7] = test: Tested for its effect on spermatogenic index 3 days after single oral dose (30 mg/kg),; format: functional
How it was run: (§4)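 CD-1 outbred Swiss albino male mice, 5 per dose, single gavage on day 0 at 10 mL/kg. Vehicle was 0.15 M acetate buffer pH 5, ethanol/Tween-20/water (3:7:90), or 1% Tween-20 in water. CO2 euthanasia 72 h later. Testes weighed and histologically scored (spermatogenic index 0–6). Values are % reduction versus the assay's vehicle control. Positive control was 30 mg/kg of the parent compound. Significance by Dunnett's one-tailed t-test, p < 0.05.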

Mus musculus [8] = test: Effect on right testes weight single oral dose of 30 mg/kg was given and the change after 1 hr of dosing was observed; format: functional, Testis; how it was run: as §1
Mus musculus [9] = test: Effect on left testes body weight a single oral dose of 3 mg/kg was given and the change after 1 h of dosing was observed.; format: functional, Testis; how it was run: as §1
Mus musculus [10] = test: Effect on left testes weight single oral dose of 30 mg/kg was given and the change after 1 hr of dosing was observed.; format: functional, Testis; how it was run: as §1
Mus musculus [11] = test: Effect on left testes weight single oral dose of 30 mg/kg was given and the change after 3 hr of dosing was observed.; format: functional, Testis; how it was run: as §1
Mus musculus [12] = test: Effect on left testes body weight single oral dose of 10 mg/kg was given and the change after 3 hr of dosing was observed.; format: functional, Testis; how it was run: as §1
Mus musculus [13] = test: Tested for its effect on spermatogenic index 3 days after single oral dose (30 mg/kg); format: functional; how it was run: as §4
Mus musculus [14] = test: tested for its effect on spermatogenic index 3 days after single sub cutaneous dose (10 mg/kg); format: functional
How it was run: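 CD-1 male mice, 5/dose, injected subcutaneously once (10 mL/kg) on day 0 in ethanol/Tween-20/water (3:7:90); vehicle and positive controls included. Killed by CO2 after 72 h; testes weighed and sectioned, with histology scored as a 0–6 spermatogenic index. Both read-outs given as % reduction from control; Dunnett's one-tailed t-test.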

Mus musculus [15] = test: Effect on left testes body weight single oral dose of 3 mg/kg was given and the change after 14 hr of dosing was observed.; format: functional, Testis; how it was run: as §1
Mus musculus [16] = test: tested for its effect on mouse testes weight 3 days after single oral dose (1 mg/kg); format: functional, Testis
How it was run: (§5)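 Male CD-1 (ICR)BR outbred Swiss albino mice, 5/dose, given one oral gavage dose (10 mL/kg) on day 0 in 0.15 M acetate buffer pH 5, ethanol/Tween-20/water (3:7:90), or 1% Tween-20 in water; vehicle and positive-control groups in each assay. Killed by CO2 72 h later; testes weighed. Expressed as % reduction versus vehicle control; Dunnett's one-tailed t-test.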

Mus musculus [17] = test: Tested for its effect on testes weight 3 days after single sub cutaneous dose (10 mg/kg); format: functional, Testis; how it was run: as §2
Mus musculus [18] = test: Tested for its effect on spermatogenic index 3 days after single oral dose (90 mg/kg); format: functional; how it was run: as §4
Mus musculus [19] = test: tested for its effect on testes weight 3 days after single oral dose (30 mg/kg); format: functional, Testis; how it was run: as §5
Mus musculus [20] = test: Tested for its effect on testes weight 3 days after single oral dose (30 mg/kg); format: functional, Testis; how it was run: as §4
Mus musculus [21] = test: Effect on change in body weight single oral dose of 3 mg/kg was given and the change after 14 hr of dosing was observed.; format: functional; how it was run: as §1
Mus musculus [22] = test: Effect on right testes weight single oral dose of 3 mg/kg was given and the change after 1 hr of dosing was observed. Data are given as mean +/- SEM (N=5), P<0.05, compared to control; format: functional, Testis; how it was run: as §1
Mus musculus [23] = test: tested for its effect on mouse testes weight 3 days after single oral dose (3 mg/kg); format: functional, Testis; how it was run: as §5
Mus musculus [24] = test: Effect on change in body weight single oral dose of 10 mg/kg was given and the change after 14 hr of dosing was observed.; format: functional; how it was run: as §1
Mus musculus [25] = test: Tested for its effect on spermatogenic index 3 days after single oral dose (1 mg/kg),; format: functional; how it was run: as §4
Mus musculus [26] = species: Mus musculus; test: Tested for its effect on spermatogenic index 3 days after single sub cutaneous dose; format: functional; how it was run: as §2
Mus musculus [27] = test: Effect on right spermatogenic index single oral dose of 10 mg/kg was given and the change after 3 hr of dosing was observed.; format: functional; how it was run: as §1
Mus musculus [28] = test: Effect on right testes weight single oral dose of 30 mg/kg was given and the change after 3 hr of dosing was observed.; format: functional, Testis; how it was run: as §1
Mus musculus [29] = test: Tested for its effect on spermatogenic index 3 days after single sub cutaneous dose (10 mg/kg); format: functional
How it was run: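 Single subcutaneous injection, 10 mL/kg, to male CD-1 mice (5 per dose) in ethanol/Tween-20/water (3:7:90, v/v/v) on day 0. Mice were killed at 72 h; testes were weighed and histology scored for spermatogenic index (0–6). Results are % reduction from the vehicle control, with a 30 mg/kg positive control group. Dunnett's one-tailed t-test.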

Mus musculus [30] = test: Effect on right testes weight single oral dose of 10 mg/kg was given and the change after 1 hr of dosing was observed.; format: functional, Testis; how it was run: as §1
Mus musculus [31] = test: Tested for its effect on spermatogenic index 3 days after single oral dose (90 mg/kg),; format: functional; how it was run: as §4
Mus musculus [32] = test: Tested for its effect on mouse testes weight 3 days after single oral dose (10 mg/kg); format: functional, Testis; how it was run: as §4
Mus musculus [33] = test: Tested for its effect on mouse testes weight 3 days after single sub cutaneous dose (30 mg/kg); format: functional, Testis; how it was run: as §2
Mus musculus [34] = test: tested for its effect on spermatogenic index 3 days after single oral dose (3 mg/kg); format: functional; how it was run: as §3
Mus musculus [35] = test: tested for its effect on spermatogenic index 3 days after single oral dose (1 mg/kg); format: functional; how it was run: as §3
Mus musculus [36] = test: Effect on spermatogenic index single oral dose of 3 mg/kg was given and the change after 1 hr of dosing was observed.; format: functional; how it was run: as §1

## CCN1CC[C@H]2[C@H](c3ccc(C)cc3)c3cc(C)ccc3[C@H]2C1.Cl
Mus musculus [1]
  Testes weight: 126.5 mg
Mus musculus [2]
  Reduction: 5%
Mus musculus [3]
  Reduction: 62%
Mus musculus [4]
  Spermatogenic index: 5.8
Mus musculus [5]
  Spermatogenic index: 1.7
Mus musculus [6]
  Testes weight: 106.1 mg
Mus musculus [7]
  Reduction: 9%
Mus musculus [8]
  Testes weight: 93.9 mg
Mus musculus [9]
  Testes weight: 96.9 mg
Mus musculus [10]
  Testes weight: 92.8 mg
Mus musculus [11]
  Testes weight: 78.2 mg
Mus musculus [12]
  Testes weight: 107.8 mg
Mus musculus [13]
  Reduction: 50% and 39%
Mus musculus [14]
  Reduction: 41%
Mus musculus [15]
  Testes weight: 119.3 mg
Mus musculus [16]
  Reduction: 25%
Mus musculus [17]
  Reduction: -11%
Mus musculus [18]
  Reduction: -9%
Mus musculus [19]
  Reduction: 43%
Mus musculus [20]
  Reduction: 10%
Mus musculus [21]
  Change in body weight: 3.62 g
Mus musculus [22]
  Testes weight: 104.9 mg
Mus musculus [23]
  Reduction: 13%
Mus musculus [24]
  Change in body weight: 3.18 g
Mus musculus [25]
  Reduction: 7%
Mus musculus [26]
  Reduction: 0%
Mus musculus [27]
  Spermatogenic index: 3.5
Mus musculus [28]
  Testes weight: 81 mg
Mus musculus [29]
  Reduction: 0% and 10%
Mus musculus [30]
  Spermatogenic index: 4
  Testes weight: 88.2 mg
Mus musculus [31]
  Reduction: 5%
Mus musculus [32]
  Reduction: 10%
Mus musculus [33]
  Reduction: 14%
Mus musculus [34]
  Reduction: 31%
Mus musculus [35]
  Reduction: 59%
Mus musculus [36]
  Spermatogenic index: 6
